Laboratory results reported in ChEMBL document CHEMBL3877264, “Quinolidene-rhodanine conjugates: Facile synthesis and biological evaluation” (Eur J Med Chem, 2017).
Values after ≈ are worked out from the molar mass of the structure shown.

Assays:
Format in all cases: functional
[1] = Antifungal activity against Fusarium oxysporum NCIM 1332 by standard agar method
Summary of the method: (§1)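 MICs determined by standard agar method; DMSO as solvent control.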

Staphylococcus aureus [2] = assay: Growth inhibition of Staphylococcus aureus NCIM 2010 at 30 ug/ml measured after 12 hrs relative to control; settings: NCIM 2010, 12 h, read-out: GI
Summary of the method: (§2)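 Bacteria grown in LB at 37 °C and 180 rpm to OD 1. Compounds added to wells, then 0.1% inoculum of 1 OD culture (620 nm). Growth read as OD at 620 nm after 8 h for gram-negative and after 12 h for gram-positive strains.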

Bacillus subtilis [3] = assay: Growth inhibition of Bacillus subtilis NCIM 2079 at 30 ug/ml measured after 12 hrs relative to control; settings: NCIM 2079, 12 h, read-out: GI; summary of the method: as §2
Staphylococcus aureus [4] = assay: Growth inhibition of Staphylococcus aureus NCIM 2010 at 10 ug/ml measured after 12 hrs relative to control; settings: NCIM 2010, 12 h, read-out: GI; summary of the method: as §2
Staphylococcus aureus [5] = assay: Growth inhibition of Staphylococcus aureus NCIM 2010 at 3 ug/ml measured after 12 hrs relative to control; settings: NCIM 2010, 12 h, read-out: GI; summary of the method: as §2
Bacillus subtilis [6] = assay: Growth inhibition of Bacillus subtilis NCIM 2079 at 10 ug/ml measured after 12 hrs relative to control; settings: NCIM 2079, 12 h, read-out: GI; summary of the method: as §2
Bacillus subtilis [7] = assay: Growth inhibition of Bacillus subtilis NCIM 2079 at 3 ug/ml measured after 12 hrs relative to control; settings: NCIM 2079, 12 h, read-out: GI; summary of the method: as §2
Escherichia coli [8] = assay: Growth inhibition of Escherichia coli NCIM 2688 at 30 ug/ml measured after 8 hrs relative to control; settings: NCIM 2688, 8 h, read-out: GI; summary of the method: as §2
Escherichia coli [9] = assay: Growth inhibition of Escherichia coli NCIM 2688 at 10 ug/ml measured after 8 hrs relative to control; settings: NCIM 2688, 8 h, read-out: GI; summary of the method: as §2
Escherichia coli [10] = assay: Growth inhibition of Escherichia coli NCIM 2688 at 3 ug/ml measured after 8 hrs relative to control; settings: NCIM 2688, 8 h, read-out: GI; summary of the method: as §2
Pseudomonas fluorescens [11] = assay: Growth inhibition of Pseudomonas fluorescens NCIM 2036 at 30 ug/ml measured after 8 hrs relative to control; settings: NCIM 2036, 8 h, read-out: GI; summary of the method: as §2
Pseudomonas fluorescens [12] = assay: Growth inhibition of Pseudomonas fluorescens NCIM 2036 at 10 ug/ml measured after 8 hrs relative to control; settings: NCIM 2036, 8 h, read-out: GI; summary of the method: as §2
Pseudomonas fluorescens [13] = assay: Growth inhibition of Pseudomonas fluorescens NCIM 2036 at 3 ug/ml measured after 8 hrs relative to control; settings: NCIM 2036, 8 h, read-out: GI; summary of the method: as §2
Escherichia coli [14] = assay: Antibacterial activity against Escherichia coli NCIM 2688 measured after 8 hrs; settings: NCIM 2688, 8 h; summary of the method: as §2
Pseudomonas fluorescens [15] = assay: Antibacterial activity against Pseudomonas fluorescens NCIM 2036 measured after 8 hrs; settings: NCIM 2036, 8 h; summary of the method: as §2
Staphylococcus aureus [16] = assay: Antibacterial activity against of Staphylococcus aureus NCIM 2010 measured after 12 hrs; settings: NCIM 2010, 12 h; summary of the method: as §2
Bacillus subtilis [17] = assay: Antibacterial activity against Bacillus subtilis NCIM 2079 measured after 12 hrs; settings: NCIM 2079, 12 h; summary of the method: as §2
[18] = system: Mycobacterium tuberculosis; assay: Growth inhibition of Mycobacterium bovis BCG ATCC 35743 at dormant stage at 30 ug/ml measured after 12 days by nitrate reductase dye based two fold dilution method relative to control; settings: BCG str. ATCC 35743, 288 h, read-out: GI
Summary of the method: (§3)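 M. bovis BCG was grown in Dubos medium and assayed in Mycobacterium pheli minimal medium (pH 6.6), with compounds from DMSO stocks. Incubation lasted 8 days for active and 12 days for dormant cultures. Viability was read by nitrate reductase at 540 nm against cell-free blanks, with vehicle set as 100% growth. Primary screen was at 30, 10 and 3 µg/ml, in triplicate, mean ± SD. MIC was taken from dose-response curves.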

[19] = system: Mycobacterium tuberculosis; assay: Growth inhibition of Mycobacterium bovis BCG ATCC 35743 at dormant stage at 10 ug/ml measured after 12 days by nitrate reductase dye based two fold dilution method relative to control; settings: BCG str. ATCC 35743, 288 h, read-out: GI; summary of the method: as §3
[20] = system: Mycobacterium tuberculosis; assay: Growth inhibition of Mycobacterium bovis BCG ATCC 35743 at dormant stage at 3 ug/ml measured after 12 days by nitrate reductase dye based two fold dilution method relative to control; settings: BCG str. ATCC 35743, 288 h, read-out: GI; summary of the method: as §3
[21] = system: Mycobacterium tuberculosis; assay: Growth inhibition of Mycobacterium bovis BCG ATCC 35743 at active stage measured after 8 days by nitrate reductase dye based two fold dilution method; settings: BCG str. ATCC 35743, 192 h; summary of the method: as §3
[22] = system: Mycobacterium tuberculosis; assay: Growth inhibition of Mycobacterium tuberculosis H37Ra ATCC 25177 at dormant stage measured after 12 days by XTT dye based two fold dilution method; settings: H37Ra ATCC 25177, 288 h
Summary of the method: (§4)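 MTB H37Ra was grown in Dubos medium, then exposed in Mycobacterium pheli minimal medium (pH 6.6) to compounds dissolved in DMSO. The assay ended on day 8 (active) or day 12 (dormant). Viable cells were measured by XTT reduction menadione assay at 470 nm, blank-corrected, relative to vehicle control. Triplicates were expressed as mean ± SD. MIC came from dose-response curves.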

[23] = system: Mycobacterium tuberculosis; assay: Growth inhibition of Mycobacterium bovis BCG ATCC 35743 at dormant stage measured after 12 days by nitrate reductase dye based two fold dilution method; settings: BCG str. ATCC 35743, 288 h; summary of the method: as §3
[24] = system: Mycobacterium tuberculosis; assay: Growth inhibition of Mycobacterium tuberculosis H37Ra ATCC 25177 at active stage measured after 8 days by XTT dye based two fold dilution method; settings: H37Ra ATCC 25177, 192 h; summary of the method: as §4
Candida albicans = assay: Antifungal activity against Candida albicans NCIM 3471 by standard agar method; summary of the method: as §1
Aspergillus flavus = assay: Antifungal activity against Aspergillus flavus NCIM 539 by standard agar method; summary of the method: as §1
Aspergillus niger = assay: Antifungal activity against Aspergillus niger NCIM 1196 by standard agar method; summary of the method: as §1
[25] = Antifungal activity against Cryptococcus neoformans NCIM 576 by standard agar method; summary of the method: as §1

Row | SMILES | MIC [1] [µg/mL] | inhibition of growth at 30 µg/mL (Staphylococcus aureus [2]) [%] | inhibition of growth at 30 µg/mL (Bacillus subtilis [3]) [%] | inhibition of growth at 10 µg/mL (Staphylococcus aureus [4]) [%] | inhibition of growth at 3 µg/mL (Staphylococcus aureus [5]) [%] | inhibition of growth at 10 µg/mL (Bacillus subtilis [6]) [%] | inhibition of growth at 3 µg/mL (Bacillus subtilis [7]) [%] | inhibition of growth at 30 µg/mL (Escherichia coli [8]) [%] | inhibition of growth at 10 µg/mL (Escherichia coli [9]) [%] | inhibition of growth at 3 µg/mL (Escherichia coli [10]) [%] | inhibition of growth at 30 µg/mL (Pseudomonas fluorescens [11]) [%] | inhibition of growth at 10 µg/mL (Pseudomonas fluorescens [12]) [%] | inhibition of growth at 3 µg/mL (Pseudomonas fluorescens [13]) [%] | MIC (Escherichia coli [14]) [µg/mL] | MIC (Pseudomonas fluorescens [15]) [µg/mL] | MIC (Staphylococcus aureus [16]) [µg/mL] | MIC (Bacillus subtilis [17]) [µg/mL] | inhibition of growth at 30 µg/mL [18] [%] | inhibition of growth at 10 µg/mL [19] [%] | inhibition of growth at 3 µg/mL [20] [%] | further results
1 | Cc1ccc2cc(/C=C3\SC(=S)N(CC(=O)O)C3=O)c(Cl)nc2c1 | 125 (≈ 330 µM) | -16 | 2.96 | -23.6 | -13.1 | -1.27 | 2.07 | -12.5 | 2.04 | 1.9 | -8.32 | -10.7 | -11.5 | > 30 | > 30 | > 30 | > 30 | 11.4 | 22.4 | 22.7 | IC50 [21]: > 30 µg/mL; IC90 [21]: > 30 µg/mL; IC50 [22]: > 30 µg/mL; IC90 [22]: > 30 µg/mL; IC50 [23]: > 30 µg/mL; IC90 [23]: > 30 µg/mL; IC50 [24]: > 30 µg/mL; IC90 [24]: > 30 µg/mL; MIC (Candida albicans): 125 µg/mL (≈ 330 µM); MIC (Aspergillus flavus): 100 µg/mL (≈ 264 µM); MIC (Aspergillus niger): 75 µg/mL (≈ 198 µM); MIC [25]: 150 µg/mL (≈ 396 µM)
2 | O=C(O)CCN1C(=O)/C(=C/c2cc3cc(F)ccc3nc2Cl)SC1=S | 50 (≈ 126 µM) | -23.8 | -9.07 | -12.1 | 5.15 | -4.74 | -5.16 | 22.4 | 21.4 | 15.7 | 7.54 | -7.25 | 9.73 | > 30 | > 30 | > 30 | > 30 | 59.8 | 23.5 | 18.2 | IC50 [21]: > 30 µg/mL; IC90 [21]: > 30 µg/mL; IC50 [22]: > 30 µg/mL; IC90 [22]: > 30 µg/mL; IC50 [23]: > 30 µg/mL; IC90 [23]: > 30 µg/mL; IC50 [24]: > 30 µg/mL; IC90 [24]: > 30 µg/mL; MIC (Candida albicans): 50 µg/mL (≈ 126 µM); MIC (Aspergillus flavus): 25 µg/mL (≈ 63 µM); MIC (Aspergillus niger): 25 µg/mL (≈ 63 µM); MIC [25]: 25 µg/mL (≈ 63 µM)
3 | Cc1cccc2cc(/C=C3\SC(=S)N(CCC(=O)O)C3=O)c(Cl)nc12 | 100 (≈ 255 µM) | -12.1 | -5.57 | -19.7 | -4.02 | -5.28 | -3.04 | 10.5 | 4.27 | 8.12 | 16 | -2.3 | 4.57 | > 30 | > 30 | > 30 | > 30 | 24.8 | 27.9 | 17.2 | IC50 [21]: > 30 µg/mL; IC90 [21]: > 30 µg/mL; IC50 [22]: > 30 µg/mL; IC90 [22]: > 30 µg/mL; IC50 [23]: > 30 µg/mL; IC90 [23]: > 30 µg/mL; IC50 [24]: > 30 µg/mL; IC90 [24]: > 30 µg/mL; MIC (Candida albicans): 50 µg/mL (≈ 127 µM); MIC (Aspergillus flavus): 150 µg/mL (≈ 382 µM); MIC (Aspergillus niger): 75 µg/mL (≈ 191 µM); MIC [25]: 100 µg/mL (≈ 255 µM)
